Test results as given in ChEMBL document CHEMBL3588805, “Characterization and Biological Activities of Ocellatin Peptides from the Skin Secretion of the Frog Leptodactylus pustulatus” (J Nat Prod, 2015).
Values after ≈ are worked out from the molar mass of the structure shown. Where a SMILES comes first, the peptide text is derived from it.

Experiments:
Staphylococcus aureus = assay: Antibacterial activity against Staphylococcus aureus […] assessed as inhibition of visible bacterial growth incubated at 37 degC for 24 hrs by CLSI protocol based method; type: functional
In short: (§1)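 Broth microdilution per CLSI 2012. Strains grown at 37 °C in Mueller-Hinton broth to log phase (1 × 10^8 CFU/mL). Peptide 2-fold serial dilutions, 6.25–800 μg/mL, in Mueller-Hinton broth; final inoculum 5 × 10^5 CFU/mL per well. Aerobic incubation 24 h at 37 °C. MIC is the lowest concentration with no visible growth (A600 < 0.05). Meropenem control for Gram-negatives, oxacillin for S. aureus. Triplicate, two independent experiments.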

Salmonella enterica = assay: Antibacterial activity against Salmonella choleraesuis ATCC 14028 assessed as inhibition of visible bacterial growth incubated at 37 degC for 24 hrs by CLSI protocol based method; type: functional; conditions: ATCC 14028, 24 h
In short: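 Strain grown at 37 °C in Mueller-Hinton broth to log phase (1 × 10^8 CFU/mL). Broth microdilution per CLSI (2012) with 2-fold peptide dilutions in Mueller-Hinton broth, 6.25–800 μg/mL, final inoculum 5 × 10^5 CFU/mL. Incubated 24 h, 37 °C, aerobic. MIC is the lowest concentration giving absorbance below 0.05 at 600 nm. Meropenem control. Triplicate, two independent experiments.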

Escherichia coli = assay: Antibacterial activity against Escherichia coli ATCC 25922 assessed as inhibition of visible bacterial growth incubated at 37 degC for 24 hrs by CLSI protocol based method; type: functional; conditions: ATCC 25922, 24 h; in short: as §1
[1] = Toxicity in human RBC assessed as induction of hemolysis at 800 ug/mL incubated for 1 hr at 37 degC; type: cell-based, Erythrocyte; conditions: human red blood cells (RBC), read-out: Activity
In short: (§2)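 Human RBCs collected in EDTA (1.8 mg/mL), washed three times, resuspended in 0.85% saline, mixed with an equal volume of peptide solution (100–800 μg/mL). 1 h at 37 °C, centrifuged at 10000g for 1 min, supernatant absorbance read at 550 nm. Saline and 0.1% (v/v) Triton X as 0 and 100% controls. % hemolysis = (A peptide − A saline)/(A Triton − A saline) × 100.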

Klebsiella pneumoniae = assay: Antibacterial activity against Klebsiella pneumoniae ATCC 700603 assessed as inhibition of visible bacterial growth incubated at 37 degC for 24 hrs by CLSI protocol based method; type: functional; conditions: ATCC 700603, 24 h; in short: as §1
[2] = Cytotoxicity against mouse NIH/3T3 cells at antibacterial MIC (Escherichia coli ATCC 25922) assessed as reduction in cell index incubated for 60 hrs; type: cell-based; conditions: nih3t3, 60 h
[3] = Toxicity in human RBC assessed as induction of hemolysis at antibacterial MIC (Escherichia coli ATCC 25922) incubated for 1 hr at 37 degC; type: cell-based, Erythrocyte; conditions: human red blood cells (RBC), read-out: Activity; in short: as §2

CC[C@H](C)[C@H](NC(=O)[C@H](C)NC(=O)[C@H](Cc1cnc[nH]1)NC(=O)[C@H](C)NC(=O)[C@@H](NC(=O)[C@H](CC(C)C)NC(=O)[C@H](CC(=O)O)NC(=O)[C@H](CCCCN)NC(=O)CNC(=O)[C@H](C)NC(=O)CNC(=O)[C@H](CCCCN)NC(=O)[C@@H](NC(=O)[C@@H](NC(=O)[C@H](CC(=O)O)NC(=O)[C@@H](NC(=O)[C@@H](NC(=O)CN)C(C)C)[C@@H](C)CC)[C@@H](C)CC)[C@@H](C)CC)[C@@H](C)CC)C(=O)NCC(=O)N[C@@H](CCCCN)C(=O)N[C@@H](CC(C)C)C(=O)N[C@@H](C)C(=O)N[C@@H](CCC(=O)O)C(=O)N[C@@H](CCCCN)C(=O)N[C@H](C(N)=O)C(C)C (H-GVIDIIKGAGKDLIAHAIGKLAEKV-NH2)
MIC (Staphylococcus aureus): > 320 µM | MIC (Salmonella enterica): > 320 µM | MIC (Escherichia coli): 320 µM (≈ 809 µg/mL) | hemolysis at 1 h, 800 ug/mL [1]: 0.69% | MIC (Klebsiella pneumoniae): > 320 µM | Activity [2]: Non-toxic | hemolysis at 1 h [3]: 0.69%

CC[C@H](C)[C@H](NC(=O)[C@H](CCCCN)NC(=O)CNC(=O)[C@H](CCSC)NC(=O)[C@H](C)NC(=O)[C@H](Cc1cnc[nH]1)NC(=O)[C@H](C)NC(=O)[C@@H](NC(=O)[C@H](CC(C)C)NC(=O)[C@H](CCC(N)=O)NC(=O)[C@H](CCCCN)NC(=O)CNC(=O)[C@H](C)NC(=O)CNC(=O)[C@H](CCCCN)NC(=O)[C@@H](NC(=O)[C@@H](NC(=O)[C@H](CC(=O)O)NC(=O)[C@H](Cc1ccccc1)NC(=O)[C@@H](NC(=O)CN)C(C)C)[C@@H](C)CC)[C@@H](C)CC)[C@@H](C)CC)C(=O)N[C@@H](C)C(=O)N[C@@H](CCC(=O)O)C(=O)N[C@@H](CCCCN)C(=O)N[C@H](C(N)=O)C(C)C (H-GVFDIIKGAGKQLIAHAMGKIAEKV-NH2)
MIC (Staphylococcus aureus): > 310 µM | MIC (Salmonella enterica): 310 µM (≈ 804 µg/mL) | MIC (Escherichia coli): 80 µM (≈ 208 µg/mL) | hemolysis at 1 h, 800 ug/mL [1]: 4.29% | MIC (Klebsiella pneumoniae): 310 µM (≈ 804 µg/mL) | Activity [2]: Non-toxic | hemolysis at 1 h [3]: 0.19%

CC[C@H](C)[C@H](NC(=O)[C@H](CCCCN)NC(=O)CNC(=O)[C@H](CCSC)NC(=O)[C@H](C)NC(=O)[C@H](Cc1cnc[nH]1)NC(=O)[C@H](C)NC(=O)[C@@H](NC(=O)[C@H](CC(C)C)NC(=O)[C@H](CCC(N)=O)NC(=O)[C@H](CCCNC(=N)N)NC(=O)CNC(=O)[C@H](C)NC(=O)[C@H](CC(=O)O)NC(=O)[C@H](CCCCN)NC(=O)[C@@H](NC(=O)[C@@H](NC(=O)[C@H](CC(=O)O)NC(=O)[C@H](Cc1ccccc1)NC(=O)[C@@H](NC(=O)CN)C(C)C)[C@@H](C)CC)[C@@H](C)CC)C(C)C)C(=O)N[C@@H](C)C(=O)N[C@@H](CCC(=O)O)C(=O)N[C@@H](CCCCN)C(=O)N[C@H](C(N)=O)C(C)C (H-GVFDIIKDAGRQLVAHAMGKIAEKV-NH2)
MIC (Staphylococcus aureus): > 300 µM | MIC (Salmonella enterica): > 300 µM | MIC (Escherichia coli): 300 µM (≈ 800 µg/mL) | hemolysis at 1 h, 800 ug/mL [1]: 4.05% | MIC (Klebsiella pneumoniae): > 300 µM | Activity [2]: Non-toxic | hemolysis at 1 h [3]: 4.05%

CC[C@H](C)[C@H](NC(=O)[C@H](CCCCN)NC(=O)CNC(=O)[C@H](CCSC)NC(=O)[C@H](C)NC(=O)[C@H](CCCNC(=N)N)NC(=O)[C@H](C)NC(=O)[C@@H](NC(=O)[C@H](CC(C)C)NC(=O)[C@H](CCC(N)=O)NC(=O)[C@H](CCCCN)NC(=O)CNC(=O)[C@H](C)NC(=O)CNC(=O)[C@H](CCCCN)NC(=O)[C@@H](NC(=O)[C@@H](NC(=O)[C@H](CC(=O)O)NC(=O)[C@H](Cc1ccccc1)NC(=O)[C@@H](NC(=O)CN)C(C)C)[C@@H](C)CC)[C@@H](C)CC)[C@@H](C)CC)C(=O)N[C@@H](C)C(=O)N[C@@H](CCC(=O)O)C(=O)N[C@@H](CCCCN)C(=O)N[C@H](C(=O)NCC(=O)N[C@@H](CC(C)C)C(=O)N[C@@H](CC(N)=O)C(=O)N[C@@H](CCCCN)C(=O)N[C@@H](CC(=O)O)C(=O)NCC(=O)N[C@@H](CC(N)=O)C(=O)O)C(C)C (H-GVFDIIKGAGKQLIARAMGKIAEKVGLNKDGN-OH)
MIC (Staphylococcus aureus): 240 µM (≈ 795 µg/mL) | MIC (Salmonella enterica): 240 µM (≈ 795 µg/mL) | MIC (Escherichia coli): 60 µM (≈ 199 µg/mL) | hemolysis at 1 h, 800 ug/mL [1]: 8.09% | MIC (Klebsiella pneumoniae): 240 µM (≈ 795 µg/mL) | Activity [2]: Non-toxic | hemolysis at 1 h [3]: 0%
